Source: ChEMBL document CHEMBL2346664, “Synthesis, characterization and in vitro anticancer evaluation of novel 1,2,4-triazolin-3-one derivatives” (2013)
Calls of active or inactive are those of the source. The calls are words filed in the database; no cut-off is given here.

Legend:
UO-31 = assay: Growth inhibition of human UO31 cells assessed as cell growth at 10 '-6 M after 48 hrs by sulforhodamine B assay; type: functional; settings: UO-31, 48 h, read-out: Activity
TK-10 [1] = assay: Growth inhibition of human TK10 cells assessed as cell growth at 10 '-8 M after 48 hrs by sulforhodamine B assay; type: functional; settings: TK-10, 48 h, read-out: Activity
IGROV-1 [2] = assay: Growth inhibition of human IGROV1 cells assessed as cell growth at 10 '-5 M after 48 hrs by sulforhodamine B assay; type: functional; settings: IGROV-1, 48 h, read-out: Activity
MDA-MB-231 [3] = assay: Growth inhibition of human MDA-MB-231 cells assessed as growth inhibition at 10 uM after 48 hrs by sulforhodamine B assay; type: functional; settings: MDA-MB-231, 48 h, read-out: GI
[4] = Growth inhibition of human NCI-ADR-RES cells assessed as cell growth at 10 '-5 M after 48 hrs by sulforhodamine B assay; type: functional; settings: read-out: Activity
MOLT-4 = assay: Growth inhibition of human MOLT4 cells assessed as cell growth at 10 '-5 M after 48 hrs by sulforhodamine B assay; type: functional; settings: MOLT-4, 48 h, read-out: Activity
HOP-92 = assay: Growth inhibition of human HOP92 cells assessed as cell growth at 10 '-5 M after 48 hrs by sulforhodamine B assay; type: functional; settings: HOP-92, 48 h, read-out: Activity
CCRF-CEM = assay: Growth inhibition of human CCRF-CEM cells assessed as growth inhibition at 10 uM after 48 hrs by sulforhodamine B assay; type: functional; settings: read-out: GI
Summary of the method: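 NCI-60 primary single-dose screen at 10^-5 M, 48 h continuous exposure. Adherent cells were fixed with cold TCA (10% final) and suspension cells with 16% final TCA, then stained with 0.4% SRB in 1% acetic acid. Bound dye was solubilized in 10 mM Tris base and read at 515 nm. Output is growth percent relative to untreated controls, and GI% is 100 minus growth percent.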

MDA-MB-231 [5] = assay: Growth inhibition of human MDA-MB-231 cells assessed as cell growth at 10 '-6 M after 48 hrs by sulforhodamine B assay; type: functional; settings: MDA-MB-231, 48 h, read-out: Activity
MDA-MB-435 [6] = assay: Growth inhibition of human MDA-MB-435 cells assessed as cell growth at 10 '-5 M after 48 hrs by sulforhodamine B assay; type: functional; settings: MDA-MB-435, 48 h, read-out: Activity
Malme-3M = assay: Growth inhibition of human MALME-3M cells assessed as cell growth at 10 '-7 M after 48 hrs by sulforhodamine B assay; type: functional; settings: read-out: Activity
U-251 [7] = assay: Growth inhibition of human U251 cells assessed as cell growth at 10 '-5 M after 48 hrs by sulforhodamine B assay; type: functional; settings: U-251, 48 h, read-out: Activity
HOP-62 = assay: Growth inhibition of human HOP62 cells assessed as growth inhibition at 10 uM after 48 hrs by sulforhodamine B assay; type: functional; settings: HOP-62, 48 h, read-out: GI
IGROV-1 [8] = assay: Growth inhibition of human IGROV1 cells after 48 hrs by sulforhodamine B assay; type: functional; settings: IGROV-1, 48 h
Summary of the method: (§1)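 NCI 60-cell-line five-dose screen. Cells were plated at 5,000–40,000/well by doubling time and grown 24 h at 37 °C, 5% CO2. Time-zero plates were TCA-fixed. Drug from DMSO stock was tested at 0.01, 0.1, 1, 10 and 100 µM final for 48 h continuous exposure. Read-out was SRB at 515 nm. GI50 is the concentration giving 50% reduction in net protein increase versus untreated control.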

DU-145 = assay: Growth inhibition of human DU145 cells after 48 hrs by sulforhodamine B assay; type: functional; settings: DU-145, 48 h; summary of the method: as §1
SK-OV-3 [9] = assay: Growth inhibition of human SKOV3 cells assessed as growth inhibition at 10 uM after 48 hrs by sulforhodamine B assay; type: functional; settings: SK-OV-3, 48 h, read-out: GI
SK-OV-3 [10] = assay: Growth inhibition of human SKOV3 cells assessed as cell growth at 10 '-4 M after 48 hrs by sulforhodamine B assay; type: functional; settings: SK-OV-3, 48 h, read-out: Activity
IGROV-1 [11] = assay: Growth inhibition of human IGROV1 cells assessed as cell growth at 10 uM after 48 hrs by sulforhodamine B assay; type: functional; settings: IGROV-1, 48 h, read-out: Activity
U-251 [12] = assay: Growth inhibition of human U251 cells assessed as cell growth at 10 '-6 M after 48 hrs by sulforhodamine B assay; type: functional; settings: U-251, 48 h, read-out: Activity
UACC-257 = assay: Growth inhibition of human UACC257 cells assessed as cell growth at 10 '-8 M after 48 hrs by sulforhodamine B assay; type: functional; settings: UACC-257, 48 h, read-out: Activity
TK-10 [13] = assay: Growth inhibition of human TK10 cells assessed as growth inhibition at 10 uM after 48 hrs by sulforhodamine B assay; type: functional; settings: TK-10, 48 h, read-out: GI
SNB-19 = assay: Growth inhibition of human SNB19 cells assessed as cell growth at 10 '-7 M after 48 hrs by sulforhodamine B assay; type: functional; settings: SNB-19, 48 h, read-out: Activity
HCT-15 = assay: Growth inhibition of human HCT15 cells after 48 hrs by sulforhodamine B assay; type: functional; settings: HCT-15, 48 h; summary of the method: as §1
PC-3 = assay: Growth inhibition of human PC3 cells assessed as growth inhibition at 10 uM after 48 hrs by sulforhodamine B assay; type: functional; settings: PC-3, 48 h, read-out: GI
SK-MEL-28 [14] = assay: Growth inhibition of human SK-MEL-28 cells assessed as cell growth at 10 '-4 M after 48 hrs by sulforhodamine B assay; type: functional; settings: SK-MEL-28, 48 h, read-out: Activity
SK-MEL-28 [15] = assay: Growth inhibition of human SK-MEL-28 cells assessed as cell growth at 10 '-6 M after 48 hrs by sulforhodamine B assay; type: functional; settings: SK-MEL-28, 48 h, read-out: Activity
SK-MEL-2 = assay: Growth inhibition of human SK-MEL-2 cells after 48 hrs by sulforhodamine B assay; type: functional; settings: SK-MEL-2, 48 h
SR = assay: Growth inhibition of human SR cells after 48 hrs by sulforhodamine B assay; type: functional
[16] = Growth inhibition of human HCC2998 cells assessed as cell growth at 10 '-5 M after 48 hrs by sulforhodamine B assay; type: functional; settings: HCC 2998, 48 h, read-out: Activity
SW-620 = assay: Growth inhibition of human SW620 cells assessed as cell growth at 10 '-5 M after 48 hrs by sulforhodamine B assay; type: functional; settings: SW-620, 48 h, read-out: Activity
MDA-MB-435 [17] = assay: Growth inhibition of human MDA-MB-435 cells assessed as growth inhibition at 10 uM after 48 hrs by sulforhodamine B assay; type: functional, cell-based
U-251 [18] = assay: Growth inhibition of human U251 cells assessed as growth inhibition at 10 uM after 48 hrs by sulforhodamine B assay; type: functional; settings: U-251, 48 h, read-out: GI
[19] = read-out: LD50 (the source's name)

Q: What does the source list for Cc1cc(=O)oc2cc(OCCn3c(C)nn(-c4ccc(Cl)cc4)c3=O)ccc12?
A: growth at 1 µM (UO-31): 74%; growth at 0.01 µM (TK-10 [1]): 94%; growth at 10 µM (IGROV-1 [2]): 61%; inhibition of growth at 10 µM (MDA-MB-231 [3]): 52.5%; growth at 10 µM [4]: 10%; growth at 10 µM (MOLT-4): 26%; growth at 10 µM (HOP-92): 55%; inhibition of growth at 10 µM (CCRF-CEM): 86.6%; growth at 1 µM (MDA-MB-231 [5]): 66%; growth at 10 µM (MDA-MB-435 [6]): -27%; growth at 0.1 µM (Malme-3M): 104%; growth at 10 µM (U-251 [7]): 27%; inhibition of growth at 10 µM (HOP-62): 72.7%; GI50 (IGROV-1 [8]): 3500 nM; TGI (IGROV-1 [8]): > 1000 nM; GI50 (DU-145): 3900 nM; TGI (DU-145): > 1000 nM; CC50 (DU-145; [19]): > 1000 nM; inhibition of growth at 10 µM (SK-OV-3 [9]): 58.9%; growth at 100 µM (SK-OV-3 [10]): -7%; growth at 10 µM (IGROV-1 [11]): 59.7%; growth at 1 µM (U-251 [12]): 87%; growth at 0.01 µM (UACC-257): 95%; inhibition of growth at 10 µM (TK-10 [13]): 40.4%; growth at 0.1 µM (SNB-19): 89%; GI50 (HCT-15): 3200 nM; TGI (HCT-15): > 1000 nM; CC50 (HCT-15; [19]): > 1000 nM; inhibition of growth at 10 µM (PC-3): 51.5%; growth at 100 µM (SK-MEL-28 [14]): 33%; growth at 1 µM (SK-MEL-28 [15]): 67%; GI50 (SK-MEL-2): 1820 nM; TGI (SK-MEL-2): > 1000 nM; CC50 (SK-MEL-2; [19]): > 1000 nM; GI50 (SR): 4970 nM; TGI (SR): 6670 nM; CC50 (SR; [19]): > 1000 nM; growth at 10 µM [16]: 29%; growth at 10 µM (SW-620): 16%; growth inhibition (GI) (MDA-MB-435 [17]): Active; inhibition of growth at 10 µM (U-251 [18]): 68.6%
